Test results taken from ChEMBL document CHEMBL1154468, “Synthesis and evaluation of fluoroquinolone derivatives as substrate-based inhibitors of bacterial efflux pumps” (2008).
Converted amounts (≈) assume the structure as drawn. The source made the active and inactive calls. The calls are words filed in the database; no cut-off is given here.

Experiments:
[1] = target: T1, Quinolone resistance protein NorA (Staphylococcus aureus) (UniProt P0A0J7); settings: 30 uM
T1 sequence (whole entry): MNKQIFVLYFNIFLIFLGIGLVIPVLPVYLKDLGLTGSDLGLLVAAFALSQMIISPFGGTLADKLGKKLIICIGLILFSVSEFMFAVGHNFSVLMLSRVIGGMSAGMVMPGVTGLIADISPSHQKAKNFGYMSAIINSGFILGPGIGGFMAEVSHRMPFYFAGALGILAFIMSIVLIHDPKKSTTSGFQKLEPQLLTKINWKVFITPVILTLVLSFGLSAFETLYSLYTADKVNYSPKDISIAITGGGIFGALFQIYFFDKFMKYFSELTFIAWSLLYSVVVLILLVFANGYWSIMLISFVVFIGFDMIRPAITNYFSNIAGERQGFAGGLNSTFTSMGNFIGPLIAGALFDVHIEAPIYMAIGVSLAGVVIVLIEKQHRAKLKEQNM

Staphylococcus aureus [2] = experiment: Inhibition of MepA efflux pump in Staphylococcus aureus K2361 assessed as reduction of ethidium bromide efflux at 30 uM for 5 mins; settings: in the assay text read “K1758-A” for “K2361”
[3] = target: T1, Quinolone resistance protein NorA (Staphylococcus aureus); experiment: Inhibition of NorA efflux pump in Staphylococcus aureus K2361 assessed as reduction of ethidium bromide efflux at 0.5 uM […]
Staphylococcus aureus [4] = experiment: Antibacterial activity against Staphylococcus aureus K1758-P by broth microdilution technique; format: functional
Method in brief: (§1)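 S. aureus K1758-P is the susceptible control for K1758-A, a K1758-background strain carrying a constructed plasmid for mepA overexpression. MIC was determined on both.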

Pseudomonas aeruginosa [5] = experiment: Antibacterial activity against Pseudomonas aeruginosa OCR1 overexpressing mexAB by broth microdilution technique; format: functional
Method in brief: (§2)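 MIC tested on P. aeruginosa PAO1, the susceptible control, and on its derivatives OCR1 (mexAB overexpresser) and K1536 (mexCD overexpresser).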

Escherichia coli [6] = experiment: Antibacterial activity against Escherichia coli AG100 by broth microdilution technique; format: functional
Method in brief: (§3)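 MIC determined against E. coli AG102, an acrAB overexpresser, alongside its susceptible parental control AG100.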

Staphylococcus aureus [7] = experiment: Antibacterial activity against Staphylococcus aureus K2361 overexpressing norA by broth microdilution technique; format: functional
Method in brief: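 MIC assessed on norA-overexpressing S. aureus K2361, paired with K1902 as its susceptible control.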

Pseudomonas aeruginosa [8] = experiment: Antibacterial activity against Pseudomonas aeruginosa PAO1 by broth microdilution technique; format: functional
Method in brief: as §2

Staphylococcus aureus [9] = experiment: Antibacterial activity against Staphylococcus aureus K1902 by broth microdilution technique; format: functional
Pseudomonas aeruginosa [10] = experiment: Antibacterial activity against Pseudomonas aeruginosa K1536 overexpressing mexCD by broth microdilution technique; format: functional
Method in brief: as §2

Escherichia coli [11] = experiment: Antibacterial activity against Escherichia coli AG102 overexpressing acrAB by broth microdilution technique; format: functional
Method in brief: as §3

Staphylococcus aureus [12] = experiment: Antibacterial activity against Staphylococcus aureus K1758-A overexpressing mepA by broth microdilution technique; format: functional
Method in brief: as §1

Staphylococcus aureus [13] = experiment: Inhibition of MepA efflux pump in Staphylococcus aureus K2361 assessed as reduction of ethidium bromide efflux at 2 uM for 5 mins; settings: in the assay text read “K1758-A” for “K2361”
[14] = target: T1, Quinolone resistance protein NorA (Staphylococcus aureus); experiment: Inhibition of NorA efflux pump in Staphylococcus aureus K2361 assessed as reduction of ethidium bromide efflux at 10 uM for 5 mins
[15] = target: T1, Quinolone resistance protein NorA (Staphylococcus aureus); experiment: Inhibition of NorA efflux pump in Staphylococcus aureus K2361 assessed as reduction of ethidium bromide efflux at 2 uM for 5 mins
Staphylococcus aureus [16] = experiment: Inhibition of MepA efflux pump in Staphylococcus aureus K2361 assessed as reduction of ethidium bromide efflux at 0.5 uM […]; settings: in the assay text read “K1758-A” for “K2361”
Staphylococcus aureus [17] = experiment: Inhibition of MepA efflux pump in Staphylococcus aureus K2361 assessed as reduction of ethidium bromide efflux at 10 uM for 5 mins; settings: in the assay text read “K1758-A” for “K2361”
[18] = target: T1, Quinolone resistance protein NorA (Staphylococcus aureus); experiment: Inhibition of NorA efflux pump in Staphylococcus aureus K2361 assessed as reduction of ethidium bromide efflux for 5 mins
Staphylococcus aureus [19] = experiment: Inhibition of MepA efflux pump in Staphylococcus aureus […] assessed as reduction of ethidium bromide efflux for 5 mins
Staphylococcus aureus [20] = experiment: Antibacterial activity against ciprofloxacin-resistant Staphylococcus aureus at > 100 ug/ml by broth microdilution technique; format: functional, organism-based

| inhibition [3] [%] | SMILES | MIC (Staphylococcus aureus [4]) [µg/mL] | MIC (Pseudomonas aeruginosa [5]) [µg/mL] | MIC (Escherichia coli [6]) [µg/mL] | MIC (Staphylococcus aureus [7]) [µg/mL] | MIC (Pseudomonas aeruginosa [8]) [µg/mL] | MIC (Staphylococcus aureus [9]) [µg/mL] | MIC (Pseudomonas aeruginosa [10]) [µg/mL] | MIC (Escherichia coli [11]) [µg/mL] | MIC (Staphylococcus aureus [12]) [µg/mL] | also measured |
| --- | --- | --- | --- | --- | --- | --- | --- | --- | --- | --- | --- |
| – | COC(=O)[C@H]1[C@H]2C[C@@H]3c4[nH]c5cc(OC)ccc5c4CCN3C[C@H]2C[C@@H](OC(=O)c2cc(OC)c(OC)c(OC)c2)[C@@H]1OC | – | – | – | – | – | – | – | – | – | inhibition [1]: 81%; inhibition (Staphylococcus aureus [2]): 32% |
| 20 | O=C(Nc1ccccc1)Nc1ccccc1 | – | – | – | – | – | – | – | – | – | – |
| 20 | NCc1ccc(NC(=O)Nc2ccc(Cl)cc2)cc1 | – | – | – | – | – | – | – | – | – | – |
| – | CC1COc2c(N3CCN(C)CC3)c(F)cc3c(=O)c(C(=O)O)cn1c23 (stereo not given) [OFLOXACIN] | 0.63 (≈ 1.74 µM) | 6.25 (≈ 17.3 µM) | 0.08 (≈ 0.221 µM) | 2.5 (≈ 6.92 µM) | 1.25 (≈ 3.46 µM) | 0.63 (≈ 1.74 µM) | 6.25 (≈ 17.3 µM) | 0.16 (≈ 0.443 µM) | 1.25 (≈ 3.46 µM) | – |
| – | O=C(O)c1cn(C2CC2)c2cc(N3CCNCC3)c(F)cc2c1=O [CIPROFLOXACIN] | 0.16 (≈ 0.483 µM) | 0.78 (≈ 2.35 µM) | ≤ 0.019 | 2.5 (≈ 7.54 µM) | 0.16 (≈ 0.483 µM) | 0.16 (≈ 0.483 µM) | 0.78 (≈ 2.35 µM) | 0.04 (≈ 0.121 µM) | 0.63 (≈ 1.9 µM) | – |
| 20 | NCc1ccc(NC(=O)Nc2ccccc2)cc1 | – | – | – | – | – | – | – | – | – | – |
| – | O=C(Nc1ccccc1)Nc1ccc(CN2CCN(c3cc4c(cc3F)c(=O)c(C(=O)O)cn4C3CC3)CC2)cc1 | 0.63 (≈ 1.13 µM) | 50 (≈ 90 µM) | 5 (≈ 9 µM) | 1.25 (≈ 2.25 µM) | 50 (≈ 90 µM) | 0.31 (≈ 0.558 µM) | 50 (≈ 90 µM) | 10 (≈ 18 µM) | 0.63 (≈ 1.13 µM) | Activity [18]: inactive; Activity (Staphylococcus aureus [19]): inactive; Activity (Staphylococcus aureus [20]): inactive |
| – | NCCC[C@H](N)C(=O)N[C@@H](Cc1ccccc1)C(=O)N1CCN(c2cc3c(cc2F)c(=O)c(C(=O)O)cn3C2CC2)CC1 | > 10 | 50 (≈ 84.4 µM) | 10 (≈ 16.9 µM) | – | 50 (≈ 84.4 µM) | > 10 | 50 (≈ 84.4 µM) | 10 (≈ 16.9 µM) | – | – |
| – | NCCC[C@@H](NC(=O)[C@@H](N)Cc1ccccc1)C(=O)N1CCN(c2cc3c(cc2F)c(=O)c(C(=O)O)cn3C2CC2)CC1 | 10 (≈ 16.9 µM) | 50 (≈ 84.4 µM) | 10 (≈ 16.9 µM) | > 10 | 50 (≈ 84.4 µM) | 10 (≈ 16.9 µM) | 50 (≈ 84.4 µM) | 10 (≈ 16.9 µM) | > 10 | – |

| SMILES | inhibition [3] [%] | MIC (Staphylococcus aureus [4]) [µg/mL] | MIC (Pseudomonas aeruginosa [5]) [µg/mL] | MIC (Escherichia coli [6]) [µg/mL] | MIC (Staphylococcus aureus [7]) [µg/mL] | MIC (Pseudomonas aeruginosa [8]) [µg/mL] | MIC (Staphylococcus aureus [9]) [µg/mL] | MIC (Pseudomonas aeruginosa [10]) [µg/mL] | MIC (Escherichia coli [11]) [µg/mL] | MIC (Staphylococcus aureus [12]) [µg/mL] | also measured |
| --- | --- | --- | --- | --- | --- | --- | --- | --- | --- | --- | --- |
| CC1COc2c(NCc3ccc(NC(=O)Nc4ccccc4)cc3)c(F)cc3c(=O)c(C(=O)O)cn1c23 (stereo not given) | 73.6 | > 100 | 50 (≈ 99.5 µM) | 10 (≈ 19.9 µM) | 100 (≈ 199 µM) | 50 (≈ 99.5 µM) | > 100 | 100 (≈ 199 µM) | 10 (≈ 19.9 µM) | – | inhibition (Staphylococcus aureus [13]): 65.9%; inhibition [14]: 96.4%; inhibition [15]: 85.6%; inhibition (Staphylococcus aureus [16]): 53.4%; inhibition (Staphylococcus aureus [17]): 84.1% |
